Experimental data collected from several papers.
Protocols differ between the studies behind these lines.
Dipeptidyl peptidase 8: Dipeptidyl peptidase 8 (Homo sapiens, UniProt Q6V1X1)
HTR1D: 5-hydroxytryptamine receptor 1D (HTR1D, Homo sapiens, UniProt P28221)

CC(C)C[C@@H]1C(=O)N[C@H]([C@@H](C)O)C(=O)N[C@H](C)[C@@H](C)C(=O)O[C@@H](Cc2ccccc2)C(=O)N(C)[C@@H](C(C)C)C(=O)N2CCC[C@H]2C(=O)N(C)[C@H](Cc2ccccc2)C2=N[C@@H](CS2)C(=O)N[C@H](C)C2=N[C@@H](CS2)C(=O)N1C
IC50 (Dipeptidyl peptidase 8; enzyme activity; inhibitor): 16.6 µM

O=C(NO)c1ccccc1
IC50 (Histone deacetylase 6, CD2 (hdac6, Danio rerio, UniProt F8W4B7); enzyme activity; inhibitor; fluorescence): 3.42 µM

COc1ccc(C(=O)CCN2CCN(c3ccccc3OC)CC2)cc1
Ki (HTR1D; ligand displacement; radioligand): 0.062 µM

C[C@]12CCc3c(ccc4cc(O)ccc34)[C@@H]1CCC2=O
Ki (ksi (Comamonas testosteroni, UniProt P00947); enzyme activity; inhibitor; absorbance): 5 µM

Fc1ccc2onc(C3CCNCC3)c2c1
Ki (Sodium-dependent serotonin transporter (Slc6a4, Rattus norvegicus, UniProt P31652); ligand displacement; radioligand): > 10 µM

COc1ccc(C(=O)CCN2CCN(c3ccccc3F)CC2)cc1
Ki (HTR1D; ligand displacement; radioligand): 0.185 µM

CSCC[C@H](NC(=O)[C@H](Cc1c[nH]c2ccccc12)NC(=O)CNC(=O)[C@H](Cc1ccc(O)cc1)NC(=O)[C@H](C)NC(=O)[C@@H](CCC(=O)O)NC(=O)CN1CCN(CC(=O)O)CCN(CC(=O)O)CCN(CC(=O)O)CC1)C(=O)N[C@@H](CC(=O)O)C(=O)N(C)[C@@H](Cc1ccccc1)C(N)=O
IC50 (Gastrin/cholecystokinin type B receptor (Rattus norvegicus, UniProt P30553); ligand displacement; radioligand): 0.0226 µM

NCCC[C@H](N)C(=O)O
Ki (Arginase (Schistosoma mansoni, UniProt Q6WVP6); enzyme activity; inhibitor; absorbance): 1900 µM

COC[C@H]1OC(=O)c2coc3c2[C@@]1(C)C1=C(C3=O)[C@@H]2CCC(=O)[C@@]2(C)C[C@H]1OC(C)=O
Kd (TGF-beta receptor type-2 (TGFBR2, Homo sapiens, UniProt P37173); cell-free assay; competition with immobilised ligand): > 10 µM

CC(C)S[C@@H]1O[C@H](CO)[C@H](O)[C@H](O)[C@H]1O
Ki (Beta-galactosidase (lacZ, Escherichia coli K-12, UniProt P00722); enzyme activity; inhibitor; fluorescence): 36 µM

CC[C@H]1NC(=O)[C@@H]2CSC(=N2)[C@H](Cc2ccccc2)N(C)C(=O)[C@@H]2CCCN2C(=O)[C@H](C(C)C)N(C)C(=O)[C@H](Cc2ccccc2)OC(=O)[C@H](C)[C@@H](C)NC(=O)[C@@H]([C@@H](C)O)NC(=O)[C@@H](CC(C)C)N(C)C(=O)[C@@H]2CSC1=N2
IC50 (Dipeptidyl peptidase 8; enzyme activity; inhibitor): 6.41 µM

CCCCCc1cc(O)c2c(c1)OC(C)(CCC=C(C)C)C=C2 (stereo not shown)
IC50 (Polyunsaturated fatty acid 5-lipoxygenase (ALOX5, Homo sapiens, UniProt P09917); enzyme activity in cells; inhibitor): 1.5 µM

COc1ccccc1N1CCN(Cc2coc3c(Cl)cc(Cl)cc3c2=O)CC1
Ki (HTR1D; ligand displacement; radioligand): 2.06 µM

CC(C)Cc1ccc([C@H](C)C(=O)O)cc1
IC50 (Histone acetyltransferase KAT2B (KAT2B, Homo sapiens, UniProt Q92831); enzyme activity; inhibitor; mobility shift): ~6000 µM

O=C(CCCN1CCN(c2ccccc2)CC1)c1ccc(F)cc1
Ki (HTR1D; ligand displacement; radioligand): 0.169 µM

C#CCNC(=O)c1cc2ccc(N(CC)CC)cc2oc1=O
IC50 (Acetylcholinesterase (Ache, Mus musculus, UniProt P21836); enzyme activity; inhibitor; Ellman; pH 7.6): 1 µM
